From ChEMBL document CHEMBL1121679, “Gastric antisecretory agents. 1. Antisecretory and antiulcer activity of 5H-[1]benzopyrano[2,3-b]pyridin-5-ylureas and 5H-[1]benzothiopyrano[2,3-b]pyridin-5-ylureas” (1981)

Columns and labels:
Rattus norvegicus [1] = assay: Antisecretory activity was evaluated in pylorus ligated rat after ip administration at 40 mg/kg of dose, expressed as reduction of gastric output; conditions: route intraperitoneal
Canis familiaris [2] = assay: Antisecretory activity was evaluated in adult mongrel dog after iv administration at 5 mg/kg of dose, expressed as reduction of gastric output; type: functional, Canis lupus familiaris, Stomach
Method in brief: (§1)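 Conscious mongrel dogs with surgical Heidenhain pouches. Histamine was infused iv at 0.4 (μg/kg)/min, giving 50–60% of maximal acid output. The test agent was given iv or orally by gavage 1 h into the infusion. Acid output (volume × titrated acid) was collected in 30-min fractions and summed over 3 h, then compared with control runs in the same dog. Usually a single dog per compound.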

Canis familiaris [3] = assay: Antisecretory activity was evaluated in adult mongrel dog after po administration at 8 mg/kg of dose, expressed as reduction of gastric output; type: functional, Canis lupus familiaris, Stomach
Method in brief: as §1

Rattus norvegicus [4] = assay: Compound was measured for percentage inhibition of aspirin-induced ulcers at 30 mg/kg after po administration; type: functional
Method in brief: (§2)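 Rats fasted 24 h received the test agent orally in 0.4% methylcellulose-saline, then 1 h later 100 mg/kg aspirin orally. Stomachs were removed 4 h after aspirin and opened along the greater curvature, and ulcers were counted under a 2× magnifier. Inhibition was based on mean lesion number vs controls. Eight rats per compound; Student's t test.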

Rattus norvegicus [5] = assay: Compound was measured for percentage inhibition of aspirin-induced ulcers at 10 mg/kg after po administration; type: functional
Method in brief: as §2

Canis familiaris [6] = assay: Compound was measured for percentage reduction in insulin hypoglycemia stimulated canine gastric acid secretion after po administration at 8 mg/kg dosage; type: functional, Canis lupus familiaris, Stomach
Method in brief: (§3)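 Dogs with simple gastric fistulas. The test agent (iv or oral) was given at the time of regular insulin injection. Gastric collections were made for 3 h, and percent reduction of acid output was calculated against control studies in the same animals; n per entry as reported.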

Canis familiaris [7] = assay: Compound was measured for percentage reduction in dimaprit stimulated canine gastric acid secretion after po administration at 8 mg/kg dosage; type: functional, Canis lupus familiaris, Stomach
Method in brief: (§4)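 Heidenhain pouch dogs. Acid output was summed over 3 h after dosing and expressed as percent reduction relative to control studies in the same animal; n per entry as reported.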

Rattus norvegicus [8] = assay: Compound was measured for percentage inhibition of aspirin-induced ulcers at 3 mg/kg after po administration; type: functional
Method in brief: as §2

Canis familiaris [9] = assay: Compound was measured for percentage reduction in food stimulated canine gastric acid secretion after iv administration at 5 mg/kg dosag; type: functional, Canis lupus familiaris, Stomach
Method in brief: (§5)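 Heidenhain pouch dogs given the test agent (iv or oral) together with a meal of 250 g ground cooked beef hearts. Acid output was collected and expressed as percent reduction relative to control studies in the same animal; n per entry as reported.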

Canis familiaris [10] = assay: Compound was measured for percentage reduction in food stimulated canine gastric acid secretion after po administration at 8 mg/kg dosage; type: functional, Canis lupus familiaris, Stomach
Method in brief: as §5

Canis familiaris [11] = assay: Compound was measured for percentage reduction in dimaprit stimulated canine gastric acid secretion after iv administration at 5 mg/kg dosage; type: functional, Canis lupus familiaris, Stomach
Method in brief: as §4

Canis familiaris [12] = assay: Compound was measured for percentage reduction in insulin hypoglycemia stimulated canine gastric acid secretion after iv administration at 5 mg/kg dosage; type: functional, Canis lupus familiaris, Stomach
Method in brief: as §3

Canis familiaris [13] = assay: Compound was measured for percentage reduction in food stimulated canine gastric acid secretion after iv administration at 5 mg/kg dosage; type: functional, Canis lupus familiaris, Stomach
Method in brief: as §5

Rattus norvegicus [14] = assay: Compound was measured for percentage inhibition of aspirin-induced ulcers at 20 mg/kg after po administration; type: functional
Method in brief: as §2

SMILES | Reduction (Rattus norvegicus [1]) [%] | Reduction (Canis familiaris [2]) [%] | Reduction (Canis familiaris [3]) [%] | further results
CNC(=O)N(C)C1c2cc(CO)ccc2Oc2ncccc21 (stereo unspecified) | <30 | <30 | – | –
CNC(=O)N(C)C1c2ccccc2Oc2ccncc21 (stereo unspecified) | 77 | <30 | – | –
CNC(=O)N(C)C1c2cc(C)ccc2Oc2ncccc21 (stereo unspecified) | 71 | 62 | <30 | –
CN(C(=O)NC(C)(C)C)C1c2ccccc2Oc2ncccc21 (stereo unspecified) | 82 | 35 | <30 | –
NC(=O)NC1c2ccccc2Oc2ncccc21 (stereo unspecified) | 46 | 36 | – | –
CNC(=O)N(C)C1c2cc(Cl)c(C)cc2Oc2ncccc21 (stereo unspecified) | 65 | <30 | – | –
CN(C(=O)N1CCOCC1)C1c2ccccc2Oc2ncccc21 (stereo unspecified) | 95 | 64 | <30 | –
CN(C)C(=O)NC1c2ccccc2Oc2ncccc21 (stereo unspecified) | 95 | 35 | <30 | inhibition in vivo at 30 mg/kg (Rattus norvegicus [4]): 74%
CN(C(=O)Nc1ccccc1)C1c2ccccc2Oc2ncccc21 (stereo unspecified) | 45 | 55 | <30 | –
CNC(=O)N(C)C1c2ccccc2Sc2ncccc21 (stereo unspecified) | 96 | 80 | <30 | inhibition in vivo at 10 mg/kg (Rattus norvegicus [5]): 68%; inhibition in vivo at 30 mg/kg (Rattus norvegicus [4]): 100%; Reduction (Canis familiaris [6]): 62%; Reduction (Canis familiaris [7]): <30%; inhibition in vivo at 3 mg/kg (Rattus norvegicus [8]): 0%; Reduction (Canis familiaris [9]): 78%; Reduction (Canis familiaris [10]): <30%; Reduction (Canis familiaris [11]): 78%; Reduction (Canis familiaris [12]): 97%
CNC(=O)N(C)C1c2cc([N+](=O)[O-])ccc2Oc2ncccc21 (stereo unspecified) | 71 | <30 | – | –
CNC(=O)NC1c2ccccc2Oc2ncccc21 (stereo unspecified) | 54 | 31 | – | –
CNC(=O)N(C)C1c2cc(C(=O)OC)ccc2Oc2ncccc21 (stereo unspecified) | <30 | <30 | – | –
CN(C(N)=O)C1c2ccccc2Oc2ncccc21 (stereo unspecified) | 70 | 30 | – | –
CNC(=O)N(C)C1c2ccccc2Oc2ncccc21 (stereo unspecified) | – | 84 | <30 | inhibition in vivo at 10 mg/kg (Rattus norvegicus [5]): 89%; inhibition in vivo at 30 mg/kg (Rattus norvegicus [4]): 100%; Reduction (Canis familiaris [6]): <30%; Reduction (Canis familiaris [13]): 69%; inhibition in vivo at 3 mg/kg (Rattus norvegicus [8]): 51%; Reduction (Canis familiaris [10]): <30%; Reduction (Canis familiaris [11]): 58%; Reduction (Canis familiaris [12]): 79%
CN/C(=N\CCSCc1nc[nH]c1C)NC#N [CIMETIDINE] | 74 | 84 | 86 | inhibition in vivo at 10 mg/kg (Rattus norvegicus [5]): 67%
CNC(=O)N(C)C1c2ccc(C)cc2Oc2ncccc21 (stereo unspecified) | 81 | 75 | <30 | –
CNC(=O)N(C)C1c2cc(OC)ccc2Oc2ncccc21 (stereo unspecified) | 59 | 51 | <30 | –
CNC(=O)N(C)C1c2ccccc2Oc2cccnc21 (stereo unspecified) | 37 | 38 | 34 | –
CN(C)C(=O)N(C)C1c2ccccc2Oc2ncccc21 (stereo unspecified) | 96 | <30 | – | inhibition in vivo at 20 mg/kg (Rattus norvegicus [14]): 100%
CNC(=O)N(C)C1c2ccc(OC)cc2Oc2ncccc21 (stereo unspecified) | 60 | 54 | <30 | –
CNC(=O)N(C)C1c2ccc(C(F)(F)F)cc2Oc2ncccc21 (stereo unspecified) | 46 | <30 | – | –
CNC(=O)N(C)C1c2cccnc2Oc2c(F)cccc21 (stereo unspecified) | 35 | <30 | – | –
CNC(=O)N(C)C1c2cccnc2Oc2cccc(C(F)(F)F)c21 (stereo unspecified) | 71 | <30 | – | –
CNC(=O)N(C)C1c2cc(F)ccc2Oc2ncccc21 (stereo unspecified) | 68 | 63 | <30 | –
CNC(=O)N(C)C1c2cccnc2Oc2c(Cl)cccc21 (stereo unspecified) | 60 | <30 | – | –
CNC(=O)N(C)C1c2ccccc2S(=O)(=O)c2ncccc21 (stereo unspecified) | <30 | <30 | – | –
CN(C(=O)N1CCCCC1)C1c2ccccc2Oc2ncccc21 (stereo unspecified) | 72 | 31 | – | –
CN1CCN(C(=O)N(C)C2c3ccccc3Oc3ncccc32)CC1 (stereo unspecified) | 94 | <30 | <30 | –
